Source: PubChem
Compounds with a hit are over-represented: about 4.6% of the library has one in this group of screens.
GPR7 antagonist: blocks human GPR7 receptor signaling | inhibition, % at 4.4 µM | GPR7-expressing cells, fluorescence antagonist assay | P48145 | 290,000 tested, 1.1% active; in the data active means inhibition above about 16%, passing the limit was not always enough;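 further: cells stimulated with the agonist NPW; 0% = agonist with vehicle and 100% = vehicle without agonist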
CHO parental Ca: counter-screen: ATP calcium response change in parental CHO cells; parental CHO-K1, ATP-induced calcium, Fluo-8 fluorescence; inhibition, % at 5.6 µM; 330,000 tested, 0.63% active;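 active means inhibition above that plate's mean sample inhibition plus 3 SD, cut at about 26% in these data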;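 further: 0% = ATP-challenged DMSO wells and 100% = DMSO wells without ATP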
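Assay system: parental CHO cells; Read-out basis: percent inhibition of ATP-evoked calcium rise, normalized to controls; Benchmarks: ATP and no-ATP DMSO wells; Compound dosing: single nominal dose of 5.6 µM per compound; Signal: Fluo-8 calcium dye fluorescence; Also added: ATP as calcium-mobilizing challenge; Repeats: singlicate.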
TAAR1 antagonist: human TAAR1 antagonism. inhibition, % at 3 µM. 360,000 tested, 1.5% active. CHO RD-HGA16 TAAR1, Fluo-8 calcium fluorescence, antagonist. AID 624466;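 active means inhibition above a per-plate cutoff, the mean inhibition of test compounds on that plate plus 3 SD, cut at about 49% in these data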;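 further: 0% = DMSO plus EC80 beta-PEA response and 100% = DMSO alone without agonist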
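System: RD-HGA16 CHO cells with stable hTAAR1 and Gα16 | Probe or stimulus: EC80 β-phenethylamine stimulus | Dosing: 3 µM, single point | Times: Dye loading 75 min at 37 °C, then 30 min room temperature | Measured by: Fluo-8 calcium-sensitive fluorescence | Read-out basis: % inhibition of agonist calcium response | Replicates: n of 1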
OX1R antag-1: OX1R (human) antagonism; O43613; OX1R-expressing cells, FRET antagonist read-out; inhibition, % at 6.6 µM; 330,000 tested, 1.8% active; AID 485270; in the data active means inhibition mostly above about 38%, no sharp cut-off; inactive means mostly below about 40%;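 further: 0% = agonist challenge alone and 100% = reference antagonist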
Target sequence (O43613 whole entry, looked up): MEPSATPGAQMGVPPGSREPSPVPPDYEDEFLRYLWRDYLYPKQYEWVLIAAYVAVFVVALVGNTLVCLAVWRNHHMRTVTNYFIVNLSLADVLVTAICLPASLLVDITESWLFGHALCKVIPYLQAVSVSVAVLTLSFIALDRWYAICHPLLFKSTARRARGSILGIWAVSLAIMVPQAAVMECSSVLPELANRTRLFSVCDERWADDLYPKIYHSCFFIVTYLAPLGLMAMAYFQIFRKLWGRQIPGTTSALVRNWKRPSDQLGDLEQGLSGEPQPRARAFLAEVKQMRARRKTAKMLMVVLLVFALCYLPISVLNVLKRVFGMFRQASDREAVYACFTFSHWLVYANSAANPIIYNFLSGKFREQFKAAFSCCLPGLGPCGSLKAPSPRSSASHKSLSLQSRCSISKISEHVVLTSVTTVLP
TAAR1 agonist: agonists of human TAAR1. Q96RJ0. CHO RD-HGA16 TAAR1, Fluo-8 calcium fluorescence; vehicle wells 0%, saturating PEA agonist 100%. activation, % at 3 µM. 360,000 tested, 0.99% active;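 active means activation above the mean activation of all test compounds in the run plus 3 SD, cut at about 38% in these data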
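Assay system: CHO-derived RD-HGA16 cells with stable Gα16 and human TAAR1; timing: 17-24 h seeding, 75 min 37 °C dye, 30 min RT; read-out: % activation from peak over basal fluorescence ratio, DMSO-to-PEA scaled; measured by: kinetic Fluo-8 calcium fluorescence; benchmarks: low control DMSO, high control PEA (EC100); doses: 3 µM single concentration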
OX1R antag-2: blocks the human orexin 1 receptor. inhibition, % at 5 µM. CHO/OX1R cells, Fluo-8 calcium fluorescence, orexin A. AID 434989. O43613. 330,000 tested, 0.43% active;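 active means inhibition above its plate's threshold, mean inhibition of all tested compounds on the plate plus 3 SD, cut at about 37% in these data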;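 further: 0% = orexin A challenge wells and 100% = SB-334867-A antagonist wells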
TAAR1 ag conf: human TAAR1 agonism, confirmed. 2,400 tested, 82% active. shares compounds with TAAR1 agonist. CHO RD-HGA16 TAAR1, Fluo-8 calcium fluorescence; scaled: DMSO 0%, maximal phenethylamine 100%. activation, % at 3 µM;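 active means activation above a cutoff set at the run's mean compound activation plus 3 SD, cut at about 39% in these data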
Ga16 nonsel ag: nonselective agonism, TAAR1 counter-screen; activation, % at 3 µM; CHO-Ga16 parental, Fluo-8 calcium fluorescence; normalized to maximal ATP response, DMSO zero; AID 651787; shares compounds with TAAR1 agonist; 2,400 tested, 50% active;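 active means activation above the run cutoff, the mean activation over all tested wells plus 3 SD, cut at about 12% in these data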;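 further: 0% = DMSO wells and 100% = maximal ATP response on the peak over basal ratio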
TAAR1 desens: human TAAR1 agonist that also desensitizes the receptor; inhibition, % at 3 µM; CHO RD-HGA16 hTAAR1, Fluo-8 calcium, beta-PEA response inhibition; shares compounds with TAAR1 agonist; AID 651951; 2,400 tested, 46% active;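 active means inhibition above the run cutoff, the mean inhibition of all test compounds plus 3 SD, cut at about 49% in these data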;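 further: beta-PEA stimulus applied at its EC80; loss of beta-PEA calcium signal after compound pretreatment read as receptor desensitization; 0% = DMSO with beta-PEA at EC80 and 100% = DMSO alone without agonist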
Ga16 nonsel ant: counter-screen for TAAR1 agonists: nonselective Ga16 antagonists; shares compounds with TAAR1 agonist; CHO-Ga16 ATP-induced calcium, Fluo-8 fluorescence; inhibition, % at 3 µM; 2,400 tested, 39% active;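 active means inhibition above the plate's mean compound inhibition plus 3 SD, computed per plate, cut at about 22% in these data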;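 further: 0% = EC80 ATP with DMSO and 100% = DMSO wells without ATP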
* = called active by the depositor; nt = no result shown.

SMILES	GPR7 antagonist	CHO parental Ca	TAAR1 antagonist	OX1R antag-1	TAAR1 agonist	OX1R antag-2	TAAR1 ag conf	Ga16 nonsel ag	TAAR1 desens	Ga16 nonsel ant
C[C@@H]1ON(C)[C@H]2C[C@H]3c4[nH]c5cccc(-c6ccccc6F)c5c4CCN3C(=O)[C@@H]12	nt	nt	24	nt	7	nt	nt	nt	nt	nt
Cc1ccc(S(=O)(=O)Nc2ccc(N(C)S(=O)(=O)c3ccc(C)cc3)cc2)cc1	-7	-5	25	8	52*	-7	45*	19*	33	21
COc1cc(CNCCc2ccccc2F)ccc1OCc1ccc(Cl)nc1	-1	-12	36	7	73*	-22	77*	10	57*	20
Nc1[nH]c(C(=O)c2ccc(Br)cc2)c(-c2ccccn2)c1C(=O)NCCc1c[nH]c2ccccc12	nt	nt	40	nt	17	nt	nt	nt	nt	nt
Cc1ccc(-c2cc(C(=O)NC3CCCC3)no2)cc1	-7	-5	13	13	51*	-20	10	6	7	13
CC(=O)c1cccc(S(=O)(=O)Nc2ccc3nc(C)sc3c2)c1	-2	21	8	17	4	0	nt	nt	nt	nt
COc1ccccc1N(C)S(=O)(=O)c1ccc(C(=O)Nc2ccc(C)cc2C)cc1	nt	nt	32	nt	4	nt	nt	nt	nt	nt
CCN(CC)CCNC(=O)c1ccc(NC(=O)c2cccc(S(=O)(=O)N3CCc4ccccc43)c2)cc1	nt	nt	2	nt	60*	nt	60*	0	39	10
CC(=O)OCC1OC(n2cc(F)c(=O)[nH]c2=O)C(OC(C)=O)C1OC(C)=O (stereo not drawn)	nt	-9	-28	1	2	2	nt	nt	nt	nt
O=C(CN1C(=O)c2ccccc2C1=O)N1CCN(S(=O)(=O)c2ccccc2)CC1	-10	-13	-9	10	3	-1	nt	nt	nt	nt
CN1CCN(C(c2ccc(C(F)(F)F)cc2)c2ccc3cccnc3c2O)CC1 (stereo not drawn)	-11	-1	10	11	102*	-7	129*	94*	63*	19
CCOC(=O)C(C)N1C(=O)S/C(=C\c2ccc(-c3ccccc3C(=O)O)o2)C1=O (stereo not drawn)	0	4	-5	3	3	-1	nt	nt	nt	nt
Cc1ccc(Cl)c(NC(=O)COC(=O)CNS(=O)(=O)/C=C/c2ccccc2)c1Cl	-7	3	18	23	73*	-14	1	4	23	13
COc1cccc(C=NNc2nnc(NN=Cc3cccc(OC)c3OC)c3ccccc23)c1OC	nt	nt	21	nt	2	nt	nt	nt	nt	nt
CN(C)S(=O)(=O)N1CCC(Oc2cccc(C(=O)N3CCSCC3)c2)CC1	-15	-10	6	24	2	-18	nt	nt	nt	nt
COC(=O)c1cccc(C(=O)N2CCCC(C(=O)c3cccc(OC(C)C)c3)C2)c1 (stereo not drawn)	-3	-2	-4	15	53*	-7	-2	2	6	6
COc1cc2nc(/C=C/c3ccc(N(C)C)cc3)sc2cc1SC	4	52*	52*	27	101*	60*	46*	93*	67*	87*
O=C(CSc1nc2ncc(Br)cc2[nH]1)c1ccc([N+](=O)[O-])cc1	-8	9	-2	10	0	4	nt	nt	nt	nt
O=C(NCCc1ccccc1Cl)[C@@H]1CCCN1C(=O)[C@@H](NS(=O)(=O)c1ccc(F)cc1F)c1ccccc1	nt	nt	55*	nt	41*	nt	57*	3	69*	17
Cc1ccc(NS(=O)(=O)c2ccc(C(=O)NCc3ccncc3)cc2)cc1	nt	-2	32	6	69*	-5	61*	25*	46	32*
